ChEMBL document CHEMBL4325892, “4-tert-Pentylphenoxyalkyl derivatives - Histamine H3 receptor ligands and monoamine oxidase B inhibitors” (Bioorg Med Chem Lett, 2018)
pIC50, pKi: −log10 of the molar value.

Columns and labels:
[1] = molecular target: T1, Amine oxidase [flavin-containing] B (Homo sapiens, UniProt P27338); assay: Inhibition of human MAO-B expressed in baculovirus infected BTI insect cells using p-tyramine as substrate preincubated for 30 mins followed by substrate addition and measured after 1 hr by fluorescence-based Amplex Red MAO assay
T1 sequence (P27338 whole entry): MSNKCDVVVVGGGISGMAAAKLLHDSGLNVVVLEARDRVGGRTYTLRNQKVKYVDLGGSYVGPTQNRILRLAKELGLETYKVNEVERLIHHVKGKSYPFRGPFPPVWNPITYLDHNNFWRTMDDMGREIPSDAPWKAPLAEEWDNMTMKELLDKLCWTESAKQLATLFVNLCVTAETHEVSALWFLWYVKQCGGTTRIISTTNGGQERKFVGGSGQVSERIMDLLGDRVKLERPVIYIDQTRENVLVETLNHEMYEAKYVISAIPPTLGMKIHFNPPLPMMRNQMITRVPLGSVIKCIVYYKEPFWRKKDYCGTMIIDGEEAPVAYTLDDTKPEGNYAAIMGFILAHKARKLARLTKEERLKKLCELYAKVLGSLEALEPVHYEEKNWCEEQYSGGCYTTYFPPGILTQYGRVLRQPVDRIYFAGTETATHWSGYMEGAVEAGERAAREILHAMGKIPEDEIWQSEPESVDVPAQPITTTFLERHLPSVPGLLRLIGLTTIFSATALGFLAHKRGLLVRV

Histamine H3 receptor = Histamine H3 receptor (Homo sapiens, UniProt Q9Y5N1); assay: Displacement of [3H]-N-alpha-methylhistamine from human H3 receptor expressed in CHO-K1 cell membranes after 60 mins by microbeta2 scintillation counting analysis
Chain of Histamine H3 receptor (Q9Y5N1 whole entry): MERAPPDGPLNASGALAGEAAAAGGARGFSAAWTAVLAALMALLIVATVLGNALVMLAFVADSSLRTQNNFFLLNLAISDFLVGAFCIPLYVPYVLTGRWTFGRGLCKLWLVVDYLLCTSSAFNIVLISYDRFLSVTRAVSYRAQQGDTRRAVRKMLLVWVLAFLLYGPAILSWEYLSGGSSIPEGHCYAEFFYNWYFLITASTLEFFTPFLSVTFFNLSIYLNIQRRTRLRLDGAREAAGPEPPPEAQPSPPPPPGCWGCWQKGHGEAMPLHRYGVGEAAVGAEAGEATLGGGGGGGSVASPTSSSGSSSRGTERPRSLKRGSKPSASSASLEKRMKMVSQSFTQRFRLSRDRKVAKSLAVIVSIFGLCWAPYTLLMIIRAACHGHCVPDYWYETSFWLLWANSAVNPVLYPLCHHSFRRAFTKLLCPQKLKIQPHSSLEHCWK
Summary of the method: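 Radioligand binding with [3H]Nα-methylhistamine on membrane preparations from CHO-K1 cells stably expressing human H3 receptor; Ki reported as the mean of two independent experiments ± SEM.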

[2] = molecular target: T1, Amine oxidase [flavin-containing] B; assay: Reversible inhibition of human MAO-B expressed in baculovirus infected BTI insect cells at IC80 preincubated with compound and p-tyramine for 22 mins followed by p-tyramine increase to 1 mM and measured every minute for 5 hrs by fluorescence assay
Summary of the method: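 Reversibility test: hMAO B preincubated with inhibitor in the presence of 10 μM para-tyramine. After 22 min, para-tyramine raised to 1 mM, then fluorescence read every minute for 5 h.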

MAO-A = molecular target: T2, MAO-A (Homo sapiens, UniProt P21397); assay: Inhibition of human MAO-A expressed in baculovirus infected BTI insect cells at 10 uM using p-tyramine as substrate preincubated for 30 mins followed by substrate addition and measured after 1 hr by fluorescence-based Amplex Red MAO assay relative to control; details: probe p-tyramine
T2 sequence (P21397 whole entry): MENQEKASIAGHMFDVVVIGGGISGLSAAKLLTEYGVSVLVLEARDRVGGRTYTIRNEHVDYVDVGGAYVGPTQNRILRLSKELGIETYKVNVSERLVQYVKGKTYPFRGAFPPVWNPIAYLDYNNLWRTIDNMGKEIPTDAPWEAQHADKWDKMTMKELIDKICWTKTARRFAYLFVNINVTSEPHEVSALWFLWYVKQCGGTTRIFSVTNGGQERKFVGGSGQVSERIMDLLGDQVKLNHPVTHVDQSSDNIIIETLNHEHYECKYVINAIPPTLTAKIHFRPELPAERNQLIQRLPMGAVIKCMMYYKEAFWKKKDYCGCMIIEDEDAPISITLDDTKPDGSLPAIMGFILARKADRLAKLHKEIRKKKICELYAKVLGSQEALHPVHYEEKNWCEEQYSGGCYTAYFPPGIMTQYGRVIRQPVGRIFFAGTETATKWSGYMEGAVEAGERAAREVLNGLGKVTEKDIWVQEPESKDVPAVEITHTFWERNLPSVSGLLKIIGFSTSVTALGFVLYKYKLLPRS

[3] = molecular target: T1, Amine oxidase [flavin-containing] B; assay: Inhibition of human MAO-B expressed in baculovirus infected BTI insect cells at 1 uM using p-tyramine as substrate preincubated for 30 mins followed by substrate addition and measured after 1 hr by fluorescence-based Amplex Red MAO assay relative to control
[4] = molecular target: T1, Amine oxidase [flavin-containing] B; assay: Non-competitive inhibition of human MAO-B expressed in baculovirus infected BTI insect cells at 0.2 to 20 nM preincubated with compound and p-tyramine for 22 mins followed by p-tyramine increase to 1 mM and measured every minute for 5 hrs by Lineweaver-Burk plot analysis
Summary of the method: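 Kinetic mode study: hMAO B activity measured at inhibitor 0, 0.2, 0.5 and 20 nM, each across six para-tyramine concentrations (0.05, 0.1, 0.5, 1.0, 1.5, 2.0 mM) to assign inhibition type.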

| SMILES | pIC50 [1] | pKi (Histamine H3 receptor) | inhibition (INH) [2] | inhibition at 1 h, 10 µM (MAO-A) [%] | inhibition at 1 µM [3] [%] | inhibition (INH) [4] |
| --- | --- | --- | --- | --- | --- | --- |
| CCC(C)(C)c1ccc(OCCCCCCN2CCCCC2)cc1 | < 6.00 | – | – | – | 21 | – |
| CCC(C)(C)c1ccc(OCCCCCCCCN2CCC(C)CC2)cc1 | < 6.00 | – | – | – | 37 | – |
| CCC(C)(C)c1ccc(OCCCCCCCN2CCCCC2)cc1 | < 6.00 | – | – | – | 18 | – |
| CCC(C)(C)c1ccc(OCCCCCCCCN2CCCCCC2)cc1 | < 6.00 | – | – | – | 40 | – |
| CCC(C)(C)c1ccc(OCCCCCN2CCC(C)CC2)cc1 | < 6.00 | – | – | – | 48 | – |
| CCC(C)(C)c1ccc(OCCCCCN2CCCCCC2)cc1 | 5.95 | – | – | – | – | – |
| CCC(C)(C)c1ccc(OCCCCCCCCN2CCCC(C)C2)cc1 (configuration not stated) | < 6.00 | – | – | – | 33 | – |
| CCC(C)(C)c1ccc(OCCCCCCN2CCCC(C)C2)cc1 (configuration not stated) | < 6.00 | – | – | – | 46 | – |
| CCC(C)(C)c1ccc(OCCCCN2CCC(C)CC2)cc1 | < 6.00 | – | – | – | 47 | – |
| CCC(C)(C)c1ccc(OCCCCCCCCN2CCCCC2)cc1 | < 6.00 | – | – | – | 22 | – |
| CCC(C)(C)c1ccc(OCCCCCCN2CCCCCC2)cc1 | 6.41 | – | – | – | – | – |
| CCC(C)(C)c1ccc(OCCCN2CCCC(C)(C)C2)cc1 | 6.38 | < 6.00 | – | 7 | – | – |

Second part, the compound after the results:

| pIC50 [1] | pKi (Histamine H3 receptor) | inhibition (INH) [2] | inhibition at 1 h, 10 µM (MAO-A) [%] | inhibition at 1 µM [3] [%] | inhibition (INH) [4] | SMILES |
| --- | --- | --- | --- | --- | --- | --- |
| 7.72 | 7.43 | Active | 14 | – | – | CCC(C)(C)c1ccc(OCCCN2CCCCC2)cc1 |
| < 6.00 | – | – | – | 29 | – | CCC(C)(C)c1ccc(OCCCCCN2CCCC(C)C2)cc1 (configuration not stated) |
| < 6.00 | – | – | – | 28 | – | CCC(C)(C)c1ccc(OCCCCCN2CCCCC2)cc1 |
| 5.91 | – | – | – | – | – | CCC(C)(C)c1ccc(OCCCCN2CCCC(C)C2)cc1 (configuration not stated) |
| 5.83 | – | – | – | – | – | CCC(C)(C)c1ccc(OCCCCCCCN2CCCCCC2)cc1 |
| 6.42 | – | – | 10 | – | – | CCC(C)(C)c1ccc(OCCCCN2CCCCC2)cc1 |
| < 6.00 | – | – | – | 35 | – | CCC(C)(C)c1ccc(OCCCCCCCN2CCC(C)CC2)cc1 |
| 6.22 | – | – | – | – | – | CCC(C)(C)c1ccc(OCCCCN2CCCCCC2)cc1 |
| < 6.00 | – | – | – | 37 | – | CCC(C)(C)c1ccc(OCCCCCCN2CCC(C)CC2)cc1 |
| < 6.00 | – | – | – | 35 | – | CCC(C)(C)c1ccc(OCCCCCCCN2CCCC(C)C2)cc1 (configuration not stated) |
| 7.70 | 6.36 | Active | 5 | – | – | CCC(C)(C)c1ccc(OCCCN2CCCCC2C)cc1 (configuration not stated) |
| 7.66 | 6.85 | Active | 5 | – | – | CCC(C)(C)c1ccc(OCCCN2C(C)CCCC2C)cc1 (configuration not stated) |
| 5.68 | 6.83 | – | – | – | – | CCC(C)(C)c1ccc(OCCCN2CCC(C)CC2)cc1 |
| 7.19 | 6.53 | – | 12 | – | – | CCC(C)(C)c1ccc(OCCCN2CCCCCC2)cc1 |
| 6.02 | 6.12 | – | 7 | – | – | CCC(C)(C)c1ccc(OCCCN2CC(C)CC(C)C2)cc1 (configuration not stated) |
| 6.37 | 7.00 | – | 11 | – | – | CCC(C)(C)c1ccc(OCCCN2CCCC(C)C2)cc1 (configuration not stated) |
| 8.35 | 7.20 | Active | 5 | – | Active | CCC(C)(C)c1ccc(OCCCN2CCCC2)cc1 |
| – | – | Active | – | – | – | C[C@H](NCc1ccc(OCc2cccc(F)c2)cc1)C(N)=O [SAFINAMIDE] |
